Source: ChEMBL document CHEMBL1212869, “Anti-HIV and antiplasmodial activity of original flavonoid derivatives” (Bioorg Med Chem, 2010)

Key:
[1] = test system: THP-1; test: Cytotoxicity against human THP1 cells using propidium iodide staining after 72 hrs by flow cytometry; format: cell-based; conditions: THP-1, 72 h
[2] = test system: Plasmodium falciparum; test: Antiplasmodial activity against chloroquine-resistant Plasmodium falciparum W2 infected in human A+ erythrocytes assessed as inhibition of parasite proliferation after 48 hrs; format: functional, organism-based; conditions: W2, 48 h
In short: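 W2 parasites were cultured in RPMI 1640 with 25 mM HEPES, 25 mM NaHCO3 and 10% A+ human serum at 2.5% hematocrit, at 37 °C under 10% O2/6% CO2/84% N2. After 48 h exposure without medium change, cells were stained with hydroethidine (0.05 mg/mL in PBS, 20 min, dark, 37 °C). Parasitaemia was read by flow cytometry. IC50 came from three independent experiments.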

[3] = test system: Human immunodeficiency virus 2; test: Antiviral activity against HIV2 ROD infected in human MT4 cells assessed as inhibition of virus-induced cytopathic effect after 4 days by MTT assay; format: functional, organism-based; conditions: Human immunodeficiency virus 2, ISOLATE ROD, MT4, 96 h
[4] = test system: Human immunodeficiency virus 1; test: Antiviral activity against HIV1 3B infected in human MT4 cells assessed as inhibition of virus-induced cytopathic effect after 4 days by MTT assay; format: functional, organism-based; conditions: Human immunodeficiency virus 1, 3B, MT4, 96 h
[5] = Cytotoxicity against human MT4 cells after 4 days by MTT assay; format: cell-based
In short: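 Uninfected MT-4 cells were run in parallel with the antiviral test under the same conditions: 10⁵ cells/mL, serial compound dilutions from DMSO stocks, 4 days at 37 °C. Viability was read by MTT. CC50 is the concentration that lowers viability of uninfected cells by 50%.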

[6] = Selectivity index, ratio of IC50 for human THP1 cells to IC50 for chloroquine-resistant Plasmodium falciparum W2; format: toxicity, cell-based, THP-1; conditions: read-out: Selectivity Index

Compound | IC50 [1] | IC50 [2] | IC50 [3] | IC50 [4] | CC50 at 96 h [5] | selectivity ratio [6]
CC(=O)Nc1ccc2oc(-c3cccc(C(F)(F)F)c3)cc(=O)c2c1 | 50 µM | 50 µM | 10 µM | 10 µM | 10 µM | –
COc1cccc(-c2oc3ccc(NC(C)=O)cc3c(=O)c2OC)c1 | 5 µM | > 5 µM | 369 µM | 369 µM | 369 µM | –
COc1cccc(-c2cc(=O)c3cc(N)ccc3o2)c1 | > 125 µM | 31 µM | 247 µM | 247 µM | 247 µM | > 4
COc1cccc(-c2oc3ccc(NC(C)=O)cc3c(=O)c2O)c1 | 50 µM | 50 µM | 33.3 µM | 33.3 µM | 33.3 µM | –
COc1cccc(/C=C/C(=O)c2cc(NC(C)=O)ccc2O)c1 | 93.7 µM | 13.2 µM | 40 µM | 40 µM | 40 µM | 7.1
Nc1ccc2oc(-c3ccc(C(F)(F)F)cc3)cc(=O)c2c1 | 1.9 µM | > 1.9 µM | 273 µM | 273 µM | 273 µM | –
COc1cccc(-c2oc3ccc(N)cc3c(=O)c2O)c1 | 2 µM | > 2 µM | 40.8 µM | 40.8 µM | 40.8 µM | –
COc1ccc(-c2oc3ccc(N)cc3c(=O)c2O)cc1 | 29 µM | > 29 µM | 239 µM | 239 µM | 239 µM | –
COc1ccccc1-c1cc(=O)c2cc(NC(C)=O)ccc2o1 | 50 µM | > 50 µM | 226 µM | 226 µM | 226 µM | –
COc1c(-c2ccc(F)cc2)oc2ccc(N)cc2c1=O | 36 µM | 33 µM | 141 µM | 141 µM | 141 µM | 1.1
COc1cccc(-c2oc3ccc(N)cc3c(=O)c2OC)c1 | 37 µM | 13 µM | 251 µM | 251 µM | 251 µM | 2.8
CC(=O)Nc1ccc(O)c(C(=O)/C=C/c2ccccc2)c1 | 85.5 µM | 15.9 µM | 49.8 µM | 49.8 µM | 49.4 µM | 5.4
Nc1ccc2oc(-c3cccc(C(F)(F)F)c3)cc(=O)c2c1 | 34 µM | > 34 µM | 138 µM | 138 µM | 138 µM | –
Nc1ccc2oc(-c3cccc(F)c3)c(O)c(=O)c2c1 | 30 µM | > 30 µM | 35.3 µM | 35.3 µM | 35.3 µM | –
Nc1ccc2oc(-c3ccccc3)c(O)c(=O)c2c1 | 27 µM | > 27 µM | 216 µM | 216 µM | 216 µM | –
Nc1ccc2oc(-c3ccc(F)cc3)c(O)c(=O)c2c1 | 4 µM | > 4 µM | 92.6 µM | 92.6 µM | 92.6 µM | –
COc1c(-c2ccccc2F)oc2ccc(NC(C)=O)cc2c1=O | > 125 µM | 15 µM | 180 µM | 180 µM | 180 µM | > 8.3
CC(=O)Nc1ccc(O)c(C(=O)/C=C/c2ccc(F)cc2)c1 | 68.8 µM | 16.9 µM | 41.1 µM | 41.1 µM | 41.1 µM | 4.1
COc1ccccc1-c1oc2ccc(NC(C)=O)cc2c(=O)c1O | > 125 µM | 50 µM | 385 µM | 385 µM | 385 µM | > 2.5
CC(=O)Nc1ccc2oc(-c3ccc(C(F)(F)F)cc3)c(O)c(=O)c2c1 | > 50 µM | > 50 µM | 7.3 µM | 7.3 µM | 7.3 µM | –
COc1ccc(-c2cc(=O)c3cc(N)ccc3o2)cc1 | 124 µM | 35 µM | 240 µM | 240 µM | 240 µM | 3.5
COc1ccccc1-c1oc2ccc(NC(C)=O)cc2c(=O)c1OC | 108 µM | 16 µM | 154 µM | 154 µM | 154 µM | 6.7
Nc1ccc2oc(-c3ccccc3)cc(=O)c2c1 [6-AMINOFLAVONE] | 36 µM | > 36 µM | 209 µM | 209 µM | 209 µM | –
Nc1ccc2oc(-c3ccc(F)cc3)cc(=O)c2c1 | 10 µM | > 10 µM | 264 µM | 264 µM | 264 µM | –

Compound | IC50 [1] | IC50 [2] | IC50 [3] | IC50 [4] | CC50 at 96 h [5] | selectivity ratio [6]
COc1cccc2c1C(=O)c1c(O)c3c(c(O)c1C2=O)C[C@@](O)(C(=O)CO)C[C@@H]3O[C@H]1C[C@H](N)[C@H](O)[C@H](C)O1 [DOXORUBICIN] | 0.07 µM | – | – | – | – | –
COc1ccc(/C=C/C(=O)c2cc(NC(C)=O)ccc2O)cc1 | 59.2 µM | 6.7 µM | 38.7 µM | 38.7 µM | 38.7 µM | 8.8
CC(=O)Nc1ccc2oc(-c3ccccc3F)c(O)c(=O)c2c1 | 47 µM | > 47 µM | 171 µM | 171 µM | 171 µM | –
CC(=O)Nc1ccc(O)c(C(=O)/C=C/c2cccc(C(F)(F)F)c2)c1 | 8.4 µM | 11.3 µM | 32.1 µM | 32.1 µM | 32.1 µM | –
COc1ccccc1-c1oc2ccc(N)cc2c(=O)c1OC | 116 µM | 7.7 µM | 229 µM | 229 µM | 229 µM | 15.1
CC(=O)Nc1ccc2oc(-c3ccc(F)cc3)cc(=O)c2c1 | 22 µM | > 22 µM | 203 µM | 203 µM | 203 µM | –
CC(=O)Nc1ccc(O)c(C(=O)/C=C/c2ccccc2F)c1 | > 125 µM | 12.3 µM | 33.8 µM | 33.8 µM | 33.8 µM | > 10.2
Nc1ccc2oc(-c3ccc(C(F)(F)F)cc3)c(O)c(=O)c2c1 | > 125 µM | > 50 µM | 3.9 µM | 3.9 µM | 3.9 µM | –
COc1c(-c2ccc(C(F)(F)F)cc2)oc2ccc(NC(C)=O)cc2c1=O | > 125 µM | 39 µM | 332 µM | 332 µM | 332 µM | > 3.2
COc1c(-c2ccccc2)oc2ccc(NC(C)=O)cc2c1=O | > 125 µM | 18 µM | 200 µM | 200 µM | 200 µM | > 6.9
Nc1ccc2oc(-c3ccccc3F)c(O)c(=O)c2c1 | 38 µM | > 38 µM | 44.5 µM | 44.5 µM | 44.5 µM | –
COc1ccc(-c2cc(=O)c3cc(NC(C)=O)ccc3o2)cc1 | 74 µM | > 50 µM | 226 µM | 226 µM | 226 µM | –
CC(=O)Nc1ccc(O)c(C(=O)/C=C/c2cccc(F)c2)c1 | 78.6 µM | 15.7 µM | 30.1 µM | 30.1 µM | 30.1 µM | 5
COc1cccc(-c2cc(=O)c3cc(NC(C)=O)ccc3o2)c1 | 10 µM | > 10 µM | > 404 µM | > 404 µM | > 404 µM | –
Nc1ccc2oc(-c3cccc(C(F)(F)F)c3)c(O)c(=O)c2c1 | 2 µM | > 2 µM | 8.1 µM | 8.1 µM | 8.1 µM | –
CC(=O)Nc1ccc2oc(-c3cccc(F)c3)c(O)c(=O)c2c1 | 36 µM | > 36 µM | 26.5 µM | 26.5 µM | 26.5 µM | –
CC(=O)Nc1ccc2oc(-c3ccc(F)cc3)c(O)c(=O)c2c1 | 26 µM | > 26 µM | 34.1 µM | 34.1 µM | 34.1 µM | –
CC(=O)Nc1ccc2oc(-c3cccc(C(F)(F)F)c3)c(O)c(=O)c2c1 | 1 µM | > 1 µM | 5.7 µM | 5.7 µM | 5.7 µM | –
COc1ccc(-c2oc3ccc(NC(C)=O)cc3c(=O)c2O)cc1 | 9 µM | > 9 µM | 98.7 µM | 98.7 µM | 98.7 µM | –
CC(=O)Nc1ccc2oc(-c3ccccc3)c(O)c(=O)c2c1 | 36 µM | > 36 µM | 64.7 µM | 64.7 µM | 64.7 µM | –
CC(=O)Nc1ccc2oc(-c3ccc(C(F)(F)F)cc3)cc(=O)c2c1 | 10 µM | > 10 µM | 330 µM | 330 µM | 330 µM | –
CC(=O)Nc1ccc2oc(-c3ccccc3)cc(=O)c2c1 | 97 µM | > 50 µM | 184 µM | 184 µM | 184 µM | –
Nc1ccc2oc(-c3ccccc3F)cc(=O)c2c1 | 44 µM | > 44 µM | 283 µM | 284 µM | 283 µM | –
